# Laboratory results reported in ChEMBL document CHEMBL1136765, “1,3-dioxolane-based ligands as a novel class of alpha1-adrenoceptor antagonists” (J Med Chem, 2003).
# Key:
# [1] = Selectivity given as ratio of pKb value against Alpha-1D receptor to pKb value against Alpha-1B receptor in rat; format: functional
# [2] = target: T1, Alpha-1B adrenergic receptor (Rattus norvegicus) (UniProt P15823); test: Inhibition of (-)-phenylephrine-induced contraction of rat spleen (Alpha-1B adrenergic receptor ); format: functional, tissue-based
# T1 sequence (whole entry): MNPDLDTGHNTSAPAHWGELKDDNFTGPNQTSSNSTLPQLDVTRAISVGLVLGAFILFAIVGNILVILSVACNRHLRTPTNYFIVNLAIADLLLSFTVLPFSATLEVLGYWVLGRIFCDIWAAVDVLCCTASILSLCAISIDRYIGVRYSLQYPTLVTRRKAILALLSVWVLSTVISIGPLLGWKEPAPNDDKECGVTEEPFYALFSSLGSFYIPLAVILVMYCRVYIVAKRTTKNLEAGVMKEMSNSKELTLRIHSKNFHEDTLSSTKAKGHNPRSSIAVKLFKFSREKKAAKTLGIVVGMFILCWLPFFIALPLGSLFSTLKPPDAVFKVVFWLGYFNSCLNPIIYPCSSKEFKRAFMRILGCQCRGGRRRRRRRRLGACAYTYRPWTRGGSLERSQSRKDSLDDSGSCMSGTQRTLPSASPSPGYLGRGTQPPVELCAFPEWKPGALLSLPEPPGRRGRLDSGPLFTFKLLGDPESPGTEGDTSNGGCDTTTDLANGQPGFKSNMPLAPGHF
# Method in brief: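 Rat spleen strips in buffer containing 4 µM propranolol to block β-adrenoceptors, 1 g resting tension, 2 h equilibration. Isometric cumulative phenylephrine curves at 30 min intervals; first discarded, second control.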
# [3] = target: T2, Alpha-1A adrenergic receptor (Rattus norvegicus) (UniProt P43140); test: Inhibition of (-)-noradrenaline-induced contraction of rat prostatic vas deferens (alpha1A receptor); format: functional
# T2 sequence (whole entry): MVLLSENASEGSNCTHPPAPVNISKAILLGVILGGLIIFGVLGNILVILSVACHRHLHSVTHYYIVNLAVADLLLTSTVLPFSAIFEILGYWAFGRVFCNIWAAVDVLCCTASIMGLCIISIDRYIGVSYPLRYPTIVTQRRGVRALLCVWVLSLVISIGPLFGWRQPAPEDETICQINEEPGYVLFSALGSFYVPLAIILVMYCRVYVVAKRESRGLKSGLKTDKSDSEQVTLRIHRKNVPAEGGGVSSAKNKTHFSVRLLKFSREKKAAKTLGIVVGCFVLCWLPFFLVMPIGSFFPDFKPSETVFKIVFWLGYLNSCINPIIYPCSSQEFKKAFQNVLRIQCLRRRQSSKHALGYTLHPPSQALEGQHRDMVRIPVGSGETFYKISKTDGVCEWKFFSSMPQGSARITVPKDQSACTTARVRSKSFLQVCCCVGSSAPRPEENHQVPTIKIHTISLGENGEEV
# Method in brief: (§1)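 Rat prostatic vas deferens portion equilibrated 60 min, washed every 15 min, primed twice with 10 µM noradrenaline, re-equilibrated 60 min; control noradrenaline concentration-response curve, then antagonist 30 min before repeat curve.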
# [4] = target: Alpha adrenergic receptor 1A and 1D (Rattus norvegicus) (UniProt P23944+P43140); test: Selectivity given as ratio of pKb value against Alpha-1D receptor to pKb value against alpha1A receptor in rat; format: functional
# [5] = target: Alpha adrenergic receptor 1A and 1B (Rattus norvegicus) (UniProt P15823+P43140); test: Selectivity given as ratio of pKb value against alpha1A receptor to pKb value against alpha-1B receptor in rat; format: functional
# [6] = target: T3, Alpha-1D adrenergic receptor (Rattus norvegicus) (UniProt P23944); test: Inhibition of (-)-noradrenaline-induced contraction of rat thoracic aorta (Alpha-1D adrenergic receptor); format: functional, tissue-based
# T3 sequence (whole entry): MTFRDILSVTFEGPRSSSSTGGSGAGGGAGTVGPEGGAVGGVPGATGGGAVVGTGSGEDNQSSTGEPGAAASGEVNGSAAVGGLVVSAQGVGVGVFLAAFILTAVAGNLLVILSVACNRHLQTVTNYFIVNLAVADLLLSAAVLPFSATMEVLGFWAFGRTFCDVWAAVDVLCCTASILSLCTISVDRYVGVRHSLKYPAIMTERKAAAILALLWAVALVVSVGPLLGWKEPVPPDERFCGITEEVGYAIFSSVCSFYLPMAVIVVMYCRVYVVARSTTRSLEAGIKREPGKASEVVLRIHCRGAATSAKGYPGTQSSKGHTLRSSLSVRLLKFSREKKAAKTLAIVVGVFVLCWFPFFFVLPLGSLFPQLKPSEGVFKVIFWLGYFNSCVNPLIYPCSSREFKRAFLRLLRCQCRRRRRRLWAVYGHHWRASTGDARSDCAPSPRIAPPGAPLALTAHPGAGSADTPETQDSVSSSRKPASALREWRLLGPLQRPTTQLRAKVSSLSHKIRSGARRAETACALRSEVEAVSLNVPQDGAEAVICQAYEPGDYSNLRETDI
# Method in brief: (§2)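 Endothelium-denuded rat thoracic aorta strips (denudation confirmed by no 100 µM acetylcholine relaxation after 1 µM noradrenaline) in Tyrode, 1 g tension, ≥2 h equilibration. Cumulative (-)-noradrenaline curves at 1 h intervals; third as control, antagonist 30 min before fourth.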
# [7] = target: T4, Alpha-1D adrenergic receptor (Rattus norvegicus, UniProt P23944); test: Antagonistic activity against (-)-noradrenaline-induced contraction of rat thoracic aorta (Alpha-1D adrenergic receptor); format: functional, tissue-based; details: read-out: pA2 (converted); method in brief: as §2
# T4 sequence (P23944 whole entry): T3 sequence (whole entry)
# [8] = target: T5, Alpha-1A adrenergic receptor (Rattus norvegicus, UniProt P43140); test: Antagonistic activity against (-)-noradrenaline-induced contraction of rat prostatic vas deferens (Alpha-1A adrenergic receptor ); format: functional, tissue-based; details: read-out: pA2 (converted)
# T5 sequence (P43140 whole entry): T2 sequence (whole entry)
# Method in brief: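 Rat prostatic vas deferens segments equilibrated 60 min, washed every 15 min, primed twice with 10 µM noradrenaline, then re-equilibrated 60 min. Basal noradrenaline concentration-response curve, then repeat after 30 min antagonist equilibration.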
# [9] = target: T2, Alpha-1A adrenergic receptor (Rattus norvegicus); test: Antagonistic activity against (-)-noradrenaline-induced contraction of rat prostatic vas deferens (Alpha-1A adrenergic receptor); format: functional, tissue-based; method in brief: as §1
SMILES,Selectivity [1],pKb [2],pKb [3],Selectivity [4],Selectivity [5],pKb [6],Kb [7],Kb [8],pKb [9]
COc1cccc(OC)c1OCCNCC1CO[C@@H](c2cccc3ccccc23)O1.O=C(O)C(=O)O (some centres undefined),5,6.38,5.69,24,0.2,7.07,,,
COc1cccc(OC)c1OCCNCC1CO[C@@H](C(c2ccccc2)c2ccccc2)O1.O=C(O)C(=O)O (some centres undefined),28,5.44,6.77,1,21,6.88,,,
COc1cccc(OC)c1OCCNCC1CO[C@@](C)(c2ccccc2)O1.O=C(O)C(=O)O (some centres undefined),7,5.93,5.74,11,0.6,6.69,,,
COc1ccccc1N1CCN(CCN2C(=O)CC3(CCCC3)CC2=O)CC1,,7.48,,,,8.4,,,
COc1cccc(OC)c1OCCNCC1COC(c2ccccc2)(c2ccccc2)O1.O=C(O)C(=O)O (centres undefined),11,5.89,5.73,16,0.7,,117 nM,,
COc1cccc(OC)c1OCCNCC1CO[C@@H](c2ccccc2)O1.O=C(O)C(=O)O (some centres undefined),1,6.19,6.31,0.7,1,6.18,,,
O=C(O)C(=O)O.c1ccc(OCCNCC2CO[C@H](c3ccccc3)O2)cc1 (some centres undefined),6,6.3,5.44,45,0.1,7.09,,,
O=C(O)C(=O)O.c1ccc(OCCNCC2COC3(CCCCC3)O2)cc1 (centres undefined),2,6.2,5.27,19,0.1,6.54,,,
COc1cccc(OC)c1OCCNCC1CO[C@H](Cc2ccccc2)O1.O=C(O)C(=O)O (some centres undefined),0.2,5.77,5.36,0.6,0.4,5.13,,,
COc1cccc(OC)c1OCCNCC1CO[C@@H](Cc2ccccc2)O1.O=C(O)C(=O)O (some centres undefined),5,5.45,6.82,0.2,23,6,,,
COc1cccc(OC)c1OCCNCC1COc2ccccc2O1 (centres undefined),,,,,,,2.51 nM,0.437 nM,
COc1cccc(OC)c1OCCNCC1COC(c2ccc3ccccc3c2)O1.O=C(O)C(=O)O (centres undefined),33,5.12,5.79,7,5,6.65,,,
COc1cccc(OC)c1OCCNCC1CO[C@](C)(c2ccccc2)O1.O=C(O)C(=O)O (some centres undefined),21,5.56,5.8,12,2,,129 nM,,
COc1cccc(OC)c1OCCNCC1CO[C@H](C(c2ccccc2)c2ccccc2)O1.O=C(O)C(=O)O (some centres undefined),44,5.51,5.6,36,12,7.15,,,
O=C(O)C(=O)O.c1ccc(OCCNCC2CO[C@@H](c3ccccc3)O2)cc1 (some centres undefined),4,6.4,6.01,9,0.4,6.94,,,
COc1cccc(OC)c1OCCNCC1CO[C@H](c2ccccc2)O1.O=C(O)C(=O)O (some centres undefined),6,5.7,,0.7,8,6.44,,,6.61
COc1cccc(OC)c1OCCNCC1CO[C@H](c2cccc3ccccc23)O1.O=C(O)C(=O)O (some centres undefined),9,6.38,< 5,> 209,< 0.04,7.32,,,
